A selection: hits, their analogues and other compounds. The true share with any hit is near 4.2%.
AHR act: AHR activators, primary screen, cell-based, luminescence, luciferase reporter, human; AHR-responsive luciferase reporter cells; activation, % at 5 µM; hit rate 2.5% among 320,000; in the data active = activation above about 47%;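 also: 0% = vehicle wells and 100% = reference agonist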
Target sequence (P35869 whole entry, looked up): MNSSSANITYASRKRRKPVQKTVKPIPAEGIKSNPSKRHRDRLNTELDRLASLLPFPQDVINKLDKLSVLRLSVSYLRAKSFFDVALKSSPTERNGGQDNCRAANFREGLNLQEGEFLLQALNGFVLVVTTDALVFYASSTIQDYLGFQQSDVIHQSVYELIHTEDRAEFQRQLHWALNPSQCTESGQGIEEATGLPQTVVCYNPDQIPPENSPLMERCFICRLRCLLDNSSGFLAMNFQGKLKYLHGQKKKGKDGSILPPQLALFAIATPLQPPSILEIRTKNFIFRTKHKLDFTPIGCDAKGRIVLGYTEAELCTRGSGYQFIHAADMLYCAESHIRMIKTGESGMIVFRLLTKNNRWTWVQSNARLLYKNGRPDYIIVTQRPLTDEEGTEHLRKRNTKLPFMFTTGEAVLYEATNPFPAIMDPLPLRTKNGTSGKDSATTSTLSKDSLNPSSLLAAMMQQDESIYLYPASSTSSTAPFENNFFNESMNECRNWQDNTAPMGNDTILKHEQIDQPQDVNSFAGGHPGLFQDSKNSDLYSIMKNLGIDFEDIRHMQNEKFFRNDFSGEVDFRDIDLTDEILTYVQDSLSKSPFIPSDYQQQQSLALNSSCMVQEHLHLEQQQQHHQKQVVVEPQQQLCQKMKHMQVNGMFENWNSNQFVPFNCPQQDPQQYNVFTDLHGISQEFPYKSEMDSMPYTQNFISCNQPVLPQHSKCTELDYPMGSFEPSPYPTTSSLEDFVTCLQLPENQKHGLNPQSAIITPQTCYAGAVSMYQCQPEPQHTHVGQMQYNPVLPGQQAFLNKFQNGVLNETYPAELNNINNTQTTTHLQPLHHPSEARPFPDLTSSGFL
Fh CTSL1 inh: Fasciola hepatica cathepsin L1 inhibitors, primary screen, counter-screen for PFM18AAP inhibitor project, biochemical, QFRET, fluorogenic peptide substrate; recombinant F. hepatica cathepsin L1, Z-Leu-Arg-MCA fluorescence; inhibition, % at 5.96 µM; hit rate 0.49% among 300,000;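 active = inhibition above the mean of all tested compounds plus 3 SD, set per screening campaign, cut at about 17% in these data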;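 also: 0% = plate median of test compound wells and 100% = 1 µM Z-Phe-Ala-diazomethylketone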
HDAC3 inhib: HDAC3 deacetylase inhibitors, primary screen, biochemical, fluorescence, cell-free homogeneous. recombinant HDAC3, fluorogenic peptide/trypsin coupled. inhibition, % at 8.3 µM. hit rate 0.15% among 320,000. Histone deacetylase 3 (Homo sapiens), O15379; in the data active = inhibition above about 26%, passing the limit was not always enough
PfM18AAP inh: PfM18AAP inhibitors, malaria aminopeptidase, primary screen, biochemical, QFRET, recombinant enzyme; inhibition, % at 7.35 µM; H-Glu-NHMec fluorogenic cleavage; M18 aspartyl aminopeptidase (Plasmodium falciparum 3D7); hit rate 1.2% among 290,000;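 active = inhibition above the campaign mean inhibition over all tested compounds plus 3 SD, cut at about 28% in these data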;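 also: 0% = plate median of test compound wells and 100% = 2 mM ZnCl2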
GAA850 FXN act: FXN promoter activators, primary screen, cell-based, luciferase luminescence, HEK293 lucGAA850; activation, % at 6 µM; hit rate 0.56% among 360,000; HEK293 lucGAA850 FXN promoter luciferase reporter, 24 h; percent of 10 µM SAHA response;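 active = activation above the average of all compounds screened plus 3 SD, cutoff fixed separately per campaign, cut at about 7.5% in these data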;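 also: 0% = DMSO wells and 100% = 10 µM SAHA wells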
SENP1 FRET inh: human SENP1 catalytic domain inhibitors, primary screen, biochemical, FRET, uHTS | Sentrin-specific protease 1 (Homo sapiens), Q9P0U3 | recombinant SENP1 catalytic domain, CyPet-SUMO1-YPet FRET cleavage | inhibition, % at 10 µM | hit rate 0.21% among 360,000 | AID 624204, 2012;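 active = inhibition at least 30% at 10 µM, raw YFP signal under a set limit, fluorescence ratio 0.5 to 1.5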;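 also: 0% = enzyme with DMSO and 100% = no enzyme wells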
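Material: hSENP1 catalytic domain, recombinant; medium: Tris pH 8 with BME, BSA, NP40 and catalase; compound: single concentration of 10 µM compound, 0.5% DMSO final; technique: FRET read of cyan and yellow fluorescence; timing: 50 min enzyme reaction, room temperature, light-protected; reagent: SFCypet-SUMO1-SFYpet substrate at 25 nM; control set: no-enzyme low, enzyme-DMSO high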
An asterisk follows results filed as active.

CN(C)C(=O)c1ccc(N=Nc2c(O)c3ccccc3[nH]c2=O)cc1 was read as GAA850 FXN act 2 and SENP1 FRET inh 1.
CCOc1ccc(C2c3[nH]c4ccccc4c3CCN2C(=O)Cn2cncn2)cc1 (stereo unspecified) was read as AHR act 68*, Fh CTSL1 inh -1, HDAC3 inhib 4, PfM18AAP inh -1, GAA850 FXN act -2 and SENP1 FRET inh 0.
Screening COc1ccc(-n2c(Cc3cccn3C)nnc2SCC(=O)NCc2ccco2)cc1 returned AHR act 66*, Fh CTSL1 inh -2, HDAC3 inhib 1, PfM18AAP inh -1, GAA850 FXN act 0 and SENP1 FRET inh 2.
Screening O=C(CSc1ccc(C(F)(F)F)cc1[N+](=O)[O-])Nc1ccccc1 returned AHR act 48*, Fh CTSL1 inh -3, HDAC3 inhib 2, PfM18AAP inh 0, GAA850 FXN act 5 and SENP1 FRET inh 2.
`O=C(Nc1ccccc1)c1cnc2n(c1=O)CCS2` gave AHR act 54*, Fh CTSL1 inh 6, HDAC3 inhib -3, PfM18AAP inh -2, GAA850 FXN act 3 and SENP1 FRET inh 1.
O=C(c1ccco1)N(CCC(c1ccccc1)c1ccco1)Cc1ccco1 (stereo unspecified) was read as AHR act 4, Fh CTSL1 inh 26*, HDAC3 inhib 22, PfM18AAP inh -8, GAA850 FXN act 2 and SENP1 FRET inh -15.
Screening CC1(C)Cc2c(cnn2-c2ccc(F)cc2)C(NC(=O)CN2CCCCC2=O)C1 (stereo unspecified) returned AHR act 0, Fh CTSL1 inh 3, HDAC3 inhib 2, PfM18AAP inh 2, GAA850 FXN act -1 and SENP1 FRET inh 3.
For O=C1c2ccccc2C(=O)c2c1cccc2N1CCCC1 the results were AHR act 15, Fh CTSL1 inh 6, HDAC3 inhib 9, PfM18AAP inh 5, GAA850 FXN act 5 and SENP1 FRET inh 5.
For O=C(Nc1ccc2c(c1)OCO2)N1CCN(c2ccc(F)cc2)CC1 the results were AHR act 58*, Fh CTSL1 inh 1, HDAC3 inhib 2, PfM18AAP inh 6, GAA850 FXN act 3 and SENP1 FRET inh -3.
`CCCCNC(=O)Nc1ccc(Br)cn1` gave AHR act 52*, Fh CTSL1 inh 4, HDAC3 inhib 2, PfM18AAP inh -12, GAA850 FXN act 2 and SENP1 FRET inh 1.
For CCCc1nnc(NC(=O)OCC)s1 the results were AHR act 74*, Fh CTSL1 inh -1, HDAC3 inhib 0, PfM18AAP inh 1, GAA850 FXN act 2 and SENP1 FRET inh 0.
For CN1CCN(c2cc(N3CCN(C(=O)c4ccco4)CC3)c3c4c(onc24)-c2ccccc2C3=O)CC1 the results were AHR act 7, Fh CTSL1 inh -1, HDAC3 inhib 2, PfM18AAP inh 16, GAA850 FXN act 0 and SENP1 FRET inh 49*.
For COc1ccc(NC(=O)/C(=C\c2ccc(F)cc2)NC(=O)c2ccco2)cc1 the results were AHR act 4, Fh CTSL1 inh 0, HDAC3 inhib 3, PfM18AAP inh 7, GAA850 FXN act -1 and SENP1 FRET inh 3.
`CCN(CC)C(=O)c1cc(-c2ccccc2OC)on1` gave AHR act 48*, Fh CTSL1 inh 0, HDAC3 inhib 2, PfM18AAP inh 5, GAA850 FXN act 0 and SENP1 FRET inh -1.
Screening C=CCn1c(COc2ccc(F)cc2)nnc1SCC(=O)NC1CCS(=O)(=O)C1 (stereo unspecified) returned AHR act 2, Fh CTSL1 inh 0, HDAC3 inhib -3, GAA850 FXN act 0 and SENP1 FRET inh 4.
For CC(=Nc1cccc(O)c1)c1sc2ccccc2c1O the results were AHR act 1, Fh CTSL1 inh 5, HDAC3 inhib 15, PfM18AAP inh 31*, GAA850 FXN act 3 and SENP1 FRET inh -75.
For CC(CCc1ccccc1)NC(=O)c1ccc(C(=O)NC(C)CCc2ccccc2)cc1 (stereo unspecified) the results were AHR act 18, Fh CTSL1 inh -3, HDAC3 inhib -2, PfM18AAP inh -1, GAA850 FXN act 0 and SENP1 FRET inh -1.
CCOc1cccc(-c2c(C(=O)N/N=C(\C)c3cccnc3)nnn2-c2nonc2N)c1 was read as AHR act 60*, Fh CTSL1 inh 0, HDAC3 inhib -5, PfM18AAP inh 2, GAA850 FXN act 2 and SENP1 FRET inh 1.
Screening S=c1nc(-c2ccccc2)[nH]n1-c1ccccc1 returned AHR act 108*, Fh CTSL1 inh -1, HDAC3 inhib inconclusive, PfM18AAP inh 19, GAA850 FXN act 4 and SENP1 FRET inh 1.
`Cc1nc2c3cnn(-c4ccccc4)c3ncn2n1` gave AHR act 69*, Fh CTSL1 inh -2, HDAC3 inhib 1, PfM18AAP inh 2, GAA850 FXN act 0 and SENP1 FRET inh -23.
For O=C(CSc1nnnn1CCCO)Nc1ccc2c(c1)OCO2 the results were AHR act 55*, Fh CTSL1 inh 0, HDAC3 inhib -4, PfM18AAP inh -4, GAA850 FXN act 0 and SENP1 FRET inh 2.
S=c1nccc(-c2cccs2)[nH]1 was read as AHR act 0, Fh CTSL1 inh 5, HDAC3 inhib 0, PfM18AAP inh 29*, GAA850 FXN act 4 and SENP1 FRET inh 1.
CC1CCN(CCNC(=O)C2CCCN(S(=O)(=O)c3cccc4nonc34)C2)CC1 (stereo unspecified) was read as AHR act 2, Fh CTSL1 inh 24*, HDAC3 inhib -4, PfM18AAP inh -4, GAA850 FXN act -2 and SENP1 FRET inh 10.
For COc1ccc(C(=O)OCC(=O)c2c(N)n(C)c(=O)n(C)c2=O)cc1OC the results were AHR act 0, Fh CTSL1 inh -1, HDAC3 inhib 1, PfM18AAP inh -5, GAA850 FXN act 1 and SENP1 FRET inh -2.
CN(C)c1ccc(-c2nc3ccccc3c(=O)[nH]2)cc1 was read as AHR act 37, Fh CTSL1 inh 15, HDAC3 inhib 0, PfM18AAP inh -5, GAA850 FXN act -2 and SENP1 FRET inh -14.
For CCNC(=O)C[C@@H]1C=C[C@@H](NS(=O)(=O)c2ccc(F)cc2)[C@@H](CO)O1 the results were SENP1 FRET inh -1.
CC(=O)N1CCN(c2ccccc2NC(=O)c2ccc(C#N)cc2F)CC1 was read as AHR act 71*, Fh CTSL1 inh -2, HDAC3 inhib 11, PfM18AAP inh -4, GAA850 FXN act 2 and SENP1 FRET inh 0.
For O=C(c1ccc(Cl)cc1)N1CCOc2ccccc21 the results were HDAC3 inhib 8, PfM18AAP inh 0, GAA850 FXN act 0 and SENP1 FRET inh 3.

High-throughput results as filed in PubChem BioAssay.
